Measured values taken from ChEMBL document CHEMBL1126301, “Anti-HIV-I activity of linked lexitropsins” (J Med Chem, 1992).
≈ marks a conversion by molar mass, not a printed value. Calls of active or inactive are those of the source. No cut-off for these calls is given here.

Experiments:
CCRF-CEM [1] = test: (§1) Inhibitory activity against T4-lymphocytes (CEM cell line) infected with HIV-1; moderate; type: functional, cell-based; conditions: Homo sapiens
[2] = system: Human immunodeficiency virus 1; test: Inhibitory activity against HIV-1 in T4-lymphocytes (CEM cell line).; type: functional, organism-based; conditions: Human immunodeficiency virus 1, CCRF-CEM
CCRF-CEM [3] = test: Inhibitory activity against T4-lymphocytes (CEM cell line) infected with HIV-1; inactive; type: functional, cell-based; conditions: Homo sapiens
CCRF-CEM [4] = test: Inhibition of T4-lymphocytes (CEM cell line) infected with HIV-1.; type: functional, cell-based; conditions: Homo sapiens
[5] = Therapeutic index(TI) was measured as ratio of TD50 and MIC50 (Retrovirus); conditions: retroviridae
Murine leukemia virus [6] = test: Concentration inhibiting moloney murine leukemia retrovirus; type: functional
Method in brief: (§2)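 SC-1 cells (3.5 × 10⁴ mL⁻¹) seeded in 5% FBS-MEM 1 day ahead. Compound dilutions added in triplicate, then 20-40 pfu Moloney virus per well, shaken at 0, 30 and 60 min. Incubated 5 days, 37 °C, 5% CO₂; viability checked for toxicity. Then UV 3 min, XC cells overlaid (2 × 10⁵ mL⁻¹), 4 days, 0.5% crystal violet stain, plaques counted. MIC₅₀ interpolated between two dilutions.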

Murine leukemia virus [7] = test: Inhibitory activity on moloney murine leukemia retrovirus.; type: functional; method in brief: as §2
CCRF-CEM [8] = test: Inhibitory activity against T4-lymphocytes (CEM cell line) infected with HIV-1; active; type: functional, cell-based; conditions: Homo sapiens
HIV-1 = test: Therapeutic index (TI) was measured as ratio of IC50 and EC50 (HIV-1); conditions: human immunodeficiency virus 1; read-out: TI50
[9] = system: Human immunodeficiency virus 1; test: as §1; type: functional, organism-based; conditions: CCRF-CEM

EC50 [2] [µM]	IC50 (CCRF-CEM [4]) [µM]	SMILES	Activity (CCRF-CEM [1])	TI [5] [TD50/MIC50]	TD50 (Murine leukemia virus [7]) [µg/mL]	also measured
42.5		Cn1cc(NC(=O)c2cc(NC(=O)[C@H]3C[C@H]3C(=O)Nc3cc(C(=O)Nc4cc(C(=O)NCCC(=N)N)n(C)c4)n(C)c3)cn2C)cc1C(=O)NCCC(=N)N	Moderate			
	> 127	Cn1cc(NC(=O)[C@H]2CCC(N)=N2)cc1C(=O)NCCC(=N)N				Activity (CCRF-CEM [3]): inactive
3.44		Cn1cc(NC(=O)c2cc(NC(=O)[C@H]3C[C@@H]3C(=O)Nc3cc(C(=O)Nc4cc(C(=O)NCCC(=N)N)n(C)c4)n(C)c3)cn2C)cc1C(=O)NCCC(=N)N	Moderate			
6.6	78	Cn1cc(NC(=O)c2cc(NC(=O)CCCCCCCCCCC(=O)Nc3cc(C(=O)Nc4cc(C(=O)NCCC(=N)N)n(C)c4)n(C)c3)cn2C)cc1C(=O)NCCC(=N)N	Moderate			
		Nc1ccn([C@H]2CC[C@@H](CO)O2)c(=O)n1 [ZALCITABINE]		> 135.14	>100	MIC50 (Murine leukemia virus [6]): 0.74 µg/mL (≈ 3.5 µM)
		Cl.Cl.Cl.Cn1cc(NC(=O)c2cc(NC(=O)c3cc(NC(=O)c4cc(C(=O)Nc5cc(C(=O)Nc6cc(C(=O)Nc7cc(C(=O)NCCC(=N)N)n(C)c7)n(C)c6)n(C)c5)cc(C(=O)Nc5cc(C(=O)Nc6cc(C(=O)Nc7cc(C(=O)NCCC(=N)N)n(C)c7)n(C)c6)n(C)c5)c4)cn3C)cn2C)cc1C(=O)NCCC(=N)N		> 1.6	>100	MIC50 (Murine leukemia virus [6]): 62.8 µg/mL
		Cl.Cl.Cn1cc(NC(=O)c2cc(NC(=O)c3cc(NC(=O)c4cccc(C(=O)Nc5cc(C(=O)Nc6cc(C(=O)Nc7cc(C(=O)NCCC(=N)N)n(C)c7)n(C)c6)n(C)c5)n4)cn3C)cn2C)cc1C(=O)NCCC(=N)N		> 4.4	>100	Activity (CCRF-CEM [8]): Active
		Cn1cc(NC(=O)c2cc(NC(=O)CCCCCCC(=O)Nc3cc(C(=O)Nc4cc(C(=O)NCCC(=N)N)n(C)c4)n(C)c3)cn2C)cc1C(=O)NCCC(=N)N				Activity (CCRF-CEM [3]): inactive
	> 120	Cn1cc(NC(=O)c2cc(NC(=O)c3cc(NC(=O)CCCCCCCCCCCCCCCCCCCCCCC(=O)Nc4cc(C(=O)Nc5cc(C(=O)Nc6cc(C(=O)NCCC(=N)N)n(C)c6)n(C)c5)n(C)c4)cn3C)cn2C)cc1C(=O)NCCC(=N)N				Activity (CCRF-CEM [3]): inactive
1.21	17.9	Cn1cc(NC(=O)c2cc(NC(=O)c3ccc(C(=O)Nc4cc(C(=O)Nc5cc(C(=O)NCCC(=N)N)n(C)c5)n(C)c4)cc3)cn2C)cc1C(=O)NCCC(=N)N				selectivity ratio (HIV-1): 14.8; Activity (CCRF-CEM [8]): Active
0.35		Cn1cc(NC(=O)c2cc(NC(=O)/C=C\C(=O)Nc3cc(C(=O)Nc4cc(C(=O)NCCC(=N)N)n(C)c4)n(C)c3)cn2C)cc1C(=O)NCCC(=N)N				Activity (CCRF-CEM [8]): Active
		Cn1cc(NC(=O)c2cc(NC(=O)CCCCCCCCC(=O)Nc3cc(C(=O)Nc4cc(C(=O)NCCC(=N)N)n(C)c4)n(C)c3)cn2C)cc1C(=O)NCCC(=N)N				Activity (CCRF-CEM [3]): inactive
		Cl.Cl.Cn1cc(NC(=O)c2cc(NC(=O)c3cc(NC(=O)C4CCC4C(=O)Nc4cc(C(=O)Nc5cc(C(=O)Nc6cc(C(=O)NCCC(=N)N)n(C)c6)n(C)c5)n(C)c4)cn3C)cn2C)cc1C(=O)NCCC(=N)N (stereo not given)	Moderate	1.7	83.5	MIC50 (Murine leukemia virus [6]): > 50 µg/mL
3.55		Cn1cc(NC(=O)c2cc(NC(=O)c3cccc(C(=O)Nc4cc(C(=O)Nc5cc(C(=O)NCCC(=N)N)n(C)c5)n(C)c4)c3)cn2C)cc1C(=O)NCCC(=N)N				Activity (CCRF-CEM [8]): Active
		Cl.Cl.Cn1cc(NC(=O)c2cc(NC(=O)c3cc(NC(=O)c4cncc(C(=O)Nc5cc(C(=O)Nc6cc(C(=O)Nc7cc(C(=O)NCCC(=N)N)n(C)c7)n(C)c6)n(C)c5)c4)cn3C)cn2C)cc1C(=O)NCCC(=N)N	Moderate		>100	MIC50 (Murine leukemia virus [6]): > 100 µg/mL
		Cl.Cl.Cn1cc(NC(=O)c2cc(NC(=O)c3cc(NC(=O)c4ccc(C(=O)Nc5cc(C(=O)Nc6cc(C(=O)Nc7cc(C(=O)NCCC(=N)N)n(C)c7)n(C)c6)n(C)c5)nc4)cn3C)cn2C)cc1C(=O)NCCC(=N)N		> 6.28	>100	Activity (CCRF-CEM [8]): Active
		Cn1cc(NC(=O)c2cc(NC(=O)c3cc(NC(=O)CCCCCCCCC(=O)Nc4cc(C(=O)Nc5cc(C(=O)Nc6cc(C(=O)NCCC(=N)N)n(C)c6)n(C)c5)n(C)c4)cn3C)cn2C)cc1C(=O)NCCC(=N)N				Activity [9]: Moderate
	> 127	Cn1cc(NC(=O)[C@@H]2CCC(N)=N2)cc1C(=O)NCCC(=N)N				Activity (CCRF-CEM [3]): inactive

EC50 [2] [µM]	IC50 (CCRF-CEM [4]) [µM]	SMILES	Activity (CCRF-CEM [1])	TI [5] [TD50/MIC50]	TD50 (Murine leukemia virus [7]) [µg/mL]	also measured
		Cl.Cl.Cn1cc(NC(=O)c2cc(NC(=O)c3cc(NC(=O)c4ccccc4C(=O)Nc4cc(C(=O)Nc5cc(C(=O)Nc6cc(C(=O)NCCC(=N)N)n(C)c6)n(C)c5)n(C)c4)cn3C)cn2C)cc1C(=O)NCCC(=N)N		> 1.26	>100	
		Cl.Cl.Cn1cc(NC(=O)c2cc(NC(=O)c3cc(NC(=O)[C@@H]4C5C=CC(C5)[C@H]4C(=O)Nc4cc(C(=O)Nc5cc(C(=O)Nc6cc(C(=O)NCCC(=N)N)n(C)c6)n(C)c5)n(C)c4)cn3C)cn2C)cc1C(=O)NCCC(=N)N		> 4.54	>100	
1.37		Cn1cc(NC(=O)c2cc(NC(=O)/C=C/C(=O)Nc3cc(C(=O)Nc4cc(C(=O)NCCC(=N)N)n(C)c4)n(C)c3)cn2C)cc1C(=O)NCCC(=N)N				Activity (CCRF-CEM [8]): Active
	> 100	Cn1cc(NC(=O)c2cc(NC(=O)c3cc(NC(=O)CCCCCCC(=O)Nc4cc(C(=O)Nc5cc(C(=O)Nc6cc(C(=O)NCCC(=N)N)n(C)c6)n(C)c5)n(C)c4)cn3C)cn2C)cc1C(=O)NCCC(=N)N				Activity (CCRF-CEM [3]): inactive
		Cl.Cl.Cn1cc(NC(=O)c2cc(NC(=O)c3cc(NC(=O)/C=C/C(=O)Nc4cc(C(=O)Nc5cc(C(=O)Nc6cc(C(=O)NCCC(=N)N)n(C)c6)n(C)c5)n(C)c4)cn3C)cn2C)cc1C(=O)NCCC(=N)N		625	100	Activity (CCRF-CEM [8]): Active
91	750	Cn1cc(NC(=O)c2cc(NC(=O)[C@H]3CCC(N)=N3)c[nH]2)cc1C(=O)NCCC(=N)N	Moderate			selectivity ratio (HIV-1): 8.2
		Cl.Cl.Cn1cc(NC(=O)c2cc(NC(=O)c3cc(NC(=O)c4cccc(C(=O)Nc5cc(C(=O)Nc6cc(C(=O)Nc7cc(C(=O)NCCC(=N)N)n(C)c7)n(C)c6)n(C)c5)c4)cn3C)cn2C)cc1C(=O)NCCC(=N)N		2	>100	MIC50 (Murine leukemia virus [6]): > 50 µg/mL; Activity (CCRF-CEM [8]): Active
11.9		Cn1cc(NC(=O)c2cc(NC(=O)Nc3cc(C(=O)Nc4cc(C(=O)NCCC(=N)N)n(C)c4)n(C)c3)cn2C)cc1C(=O)NCCC(=N)N	Moderate			
5.6	181	Cn1cc(NC(=O)c2cc(NC(=O)[C@@H]3CCCC[C@H]3C(=O)Nc3cc(C(=O)Nc4cc(C(=O)NCCC(=N)N)n(C)c4)n(C)c3)cn2C)cc1C(=O)NCCC(=N)N	Moderate			
		Cl.Cl.Cn1cc(NC(=O)c2cc(NC(=O)c3cc(NC(=O)/C=C\C(=O)Nc4cc(C(=O)Nc5cc(C(=O)Nc6cc(C(=O)NCCC(=N)N)n(C)c6)n(C)c5)n(C)c4)cn3C)cn2C)cc1C(=O)NCCC(=N)N		7.52	84.29	Activity (CCRF-CEM [3]): inactive
3.9	57	Cn1cc(NC(=O)c2cc(NC(=O)CCCCCCCCCC(=O)Nc3cc(C(=O)Nc4cc(C(=O)NCCC(=N)N)n(C)c4)n(C)c3)cn2C)cc1C(=O)NCCC(=N)N	Moderate			selectivity ratio (HIV-1): 14.6
		Cc1cn([C@H]2C[C@H](N=[N+]=[N-])[C@@H](CO)O2)c(=O)[nH]c1=O [ZIDOVUDINE]		> 714000	>100	MIC50 (Murine leukemia virus [6]): 0.0014 µg/mL (≈ 0.00524 µM)
		Cl.Cl.Cn1cc(NC(=O)c2cc(NC(=O)c3cc(NC(=O)c4ccc(C(=O)Nc5cc(C(=O)Nc6cc(C(=O)Nc7cc(C(=O)NCCC(=N)N)n(C)c7)n(C)c6)n(C)c5)cc4)cn3C)cn2C)cc1C(=O)NCCC(=N)N		> 25.13	>100	Activity (CCRF-CEM [8]): Active
46.3	168	Cn1cc(NC(=O)c2cc(NC(=O)[C@H]3CCC[C@@H]3C(=O)Nc3cc(C(=O)Nc4cc(C(=O)NCCC(=N)N)n(C)c4)n(C)c3)cn2C)cc1C(=O)NCCC(=N)N	Moderate			
88	750	Cn1cc(NC(=O)c2cc(NC(=O)[C@@H]3CCC(N)=N3)c[nH]2)cc1C(=O)NCCC(=N)N	Moderate			selectivity ratio (HIV-1): 8.5
		Cn1cc(NC(=O)c2cc(NC(=O)c3cc(NC(=O)CCC(=O)Nc4cc(C(=O)Nc5cc(C(=O)Nc6cc(C(=O)NCCC(=N)N)n(C)c6)n(C)c5)n(C)c4)cn3C)cn2C)cc1C(=O)NCCC(=N)N				Activity (CCRF-CEM [3]): inactive
0.42		Cn1cc(NC(=O)c2cc(NC(=O)[C@H]3CC[C@@H]3C(=O)Nc3cc(C(=O)Nc4cc(C(=O)NCCC(=N)N)n(C)c4)n(C)c3)cn2C)cc1C(=O)NCCC(=N)N				Activity (CCRF-CEM [8]): Active
